Most compounds without a hit are left out; they make up all but 1.9% or so of the library.
ARFGAP1 inhibitor: rat ARFGAP1 inhibition; Q62848; Arfgap1-stimulated ARF1 GTP hydrolysis, GDP FP detection; hit rate 0.26% among 360,000; inhibition, % at 16.5 µM; AID 651572;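 active = inhibition above a per-plate limit, mean inhibition of low control wells plus 3 SD, cut at about 25% in these data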
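System: truncated rat Arfgap1 GAP domain / Medium: HEPES-based buffer, pH 7.5 / Also added: N-terminally truncated human ARF1-GTP substrate / Incubation: enzyme reaction 120 min at 25 °C after 20 min preincubation / Measured by: FP of antibody-bound GDP Alexa 633 tracer, ex 620/em 688 nm / Replicates: singlicate, each compound tested once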
ASAP1 inh: ASAP1 ArfGAP inhibition | Q9ULH1 | ASAP1-stimulated ARF1 GTP hydrolysis, GDP FP detection | inhibition, % at 16.5 µM | hit rate 0.19% among 360,000 | AID 624377; in the data active = inhibition above about 25%
Rtt109 Vps75: C. albicans Rtt109 histone acetyltransferase inhibition; Q5AAJ8; purified Rtt109/Vps75, ThioGlo CoA-SH fluorescence, 4 h; inhibition, % at 34.9 µM; hit rate 0.16% among 330,000; AID 540336;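 active = inhibition of at least 50% in every replicate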
Target sequence (Q5AAJ8 whole entry, looked up): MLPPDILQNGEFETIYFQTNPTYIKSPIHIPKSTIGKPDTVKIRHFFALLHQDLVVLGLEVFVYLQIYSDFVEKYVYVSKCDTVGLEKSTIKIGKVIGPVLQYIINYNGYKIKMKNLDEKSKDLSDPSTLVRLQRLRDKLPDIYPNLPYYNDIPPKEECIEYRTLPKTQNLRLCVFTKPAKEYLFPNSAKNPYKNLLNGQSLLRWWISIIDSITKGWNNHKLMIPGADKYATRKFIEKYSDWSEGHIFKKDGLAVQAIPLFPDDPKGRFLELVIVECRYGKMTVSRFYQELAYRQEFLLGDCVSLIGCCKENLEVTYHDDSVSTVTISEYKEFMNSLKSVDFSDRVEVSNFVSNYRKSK
FGF22 binding: binders of recombinant human FGF22 by thermal shift | AID 651658 | Q9HCT0 | activity (Tm shift, normalised), % at 9.99 µM | hit rate 1.5% among 340,000 | SYPRO orange fluorescence; percent of sucrose octasulfate shift, DMSO zero;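 active = mean Tm shift, scaled 0 neutral to 100 positive control, at about 1.3% or above, every replicate too, limit read from the data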
Target sequence (Q9HCT0 whole entry, looked up): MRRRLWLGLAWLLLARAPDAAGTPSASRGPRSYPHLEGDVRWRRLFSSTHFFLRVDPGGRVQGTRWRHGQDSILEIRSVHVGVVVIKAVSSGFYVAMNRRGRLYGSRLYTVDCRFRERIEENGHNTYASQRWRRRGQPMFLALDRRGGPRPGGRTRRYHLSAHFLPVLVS
Efflux pump mplx: blocks antifungal efflux pumps in multiplex yeast assay | hit rate 0.44% among 330,000 | inhibition, % at 10 µM | S. cerevisiae Candida pump triplex, Nile Red efflux | AID 485275;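 active = plate passing quality check with inhibition over a set limit, or well fluorescence over plate mean plus 4 SD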;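 also: Nile Red retained in pooled yeast measured as flow cytometry median fluorescence; higher means more Nile Red kept so more efflux inhibition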
A number is an active result; i = inactive; nt = no result shown.

SMILES | ARFGAP1 inhibitor | ASAP1 inh | Rtt109 Vps75 | FGF22 binding | Efflux pump mplx
COc1cc(C(=O)NC2CCCCC2)ccc1OCc1ccc(Cl)cc1Cl | i | i | i | 43 | i
O=C(Nc1ccccc1N1CCCCC1)c1cc(S(=O)(=O)N2CCOCC2)ccc1Cl | i | i | i | i | i
O=C(O)C(=Cc1ccncc1)c1cccc2ccccc12 | i | i | nt | 43.3 | nt
CC(C)CN1CCN(CCCOC(=O)Nc2cccc3ccccc23)CC1C (configuration not stated) | i | i | i | 44 | nt
CCOC(=O)c1nnn(CC(=O)N2N=C(c3ccccc3)CC2c2ccccc2)c1C(=O)OCC (configuration not stated) | i | i | i | nt | i
O=C(CN1C(=O)CC(c2ccco2)Sc2ccccc21)Nc1ccccc1F (configuration not stated) | i | i | i | i | i
CCOc1ccc(NC(=O)CN(C)C(=O)c2ccccc2OCc2cccc(C)c2)cc1OCC | i | i | i | i | i
COc1ccc(N=C2S/C(=C\c3cc(C)n(C)c3C)C(=O)N2CC(C)C)cc1 | i | i | i | nt | i
O=C(Nc1nnc(SCC(=O)N2CCCCC2)s1)c1ccc(F)cc1F | i | i | i | i | i
O=c1[nH]c(C2CCN(S(=O)(=O)c3ccccc3F)CC2)nc2c1nnn2Cc1ccc(F)cc1 | i | i | i | i | i
CCOC(=O)Nc1cccnc1Sc1ccc(Cl)cc1 | i | i | i | i | i
CCOc1ccc(-c2cc(C(=O)N3CCCC3)c3ccccc3n2)cc1 | nt | nt | i | nt | i
OCCN(Cc1cccnc1)Cc1ccccn1 | i | i | i | i | nt
C(=NN=C(NN=Cc1cccs1)NN=Cc1cccs1)c1cccs1 | i | i | i | 43 | nt
O=[N+]([O-])c1c(O)c(Cl)cc(Cl)c1Cl (tested in a mixture with another compound) | i | i | i | i | nt
Cc1ccccc1N1CCN(S(=O)(=O)CC23CCC(CC2=O)C3(C)C)CC1 (configuration not stated) | i | i | i | i | i
COc1ccccc1CN1CCCCCC1 | i | i | i | i | i
C[C@@H]1CCCCO[C@H](CN(C)S(=O)(=O)c2ccc(F)cc2)[C@@H](C)CN([C@@H](C)CO)C(=O)c2cc(NC(=O)CCC(F)(F)F)ccc2O1 | nt | nt | nt | i | nt
C[C@H](CO)N1C[C@H](C)[C@H](CN(C)C(=O)NC2CCCCC2)OCCCC[C@H](C)Oc2ccc(NC(=O)Nc3ccc(C(F)(F)F)cc3)cc2C1=O | nt | nt | nt | i | nt
COc1ccc(CCCc2n[nH]c(=S)o2)cc1C | i | i | i | 43 | i
CCCCCCC(C)OC(=O)Nc1cccc2ccccc12 (configuration not stated) | i | i | i | i | i
COC(=O)c1ccc(-c2noc(CN(C)CCC3CCCCO3)n2)cc1 (configuration not stated) | i | i | i | 43 | i
COc1ccsc1C(=O)N1CCN(Cc2ccc3c(c2)OCO3)CC1 | i | i | i | nt | i
O=C(Cn1c(=O)c2c(ncn2Cc2ccccc2)n(Cc2ccccc2)c1=O)N1CCCC1 | i | i | i | nt | i
CCCNC(=O)OCc1cccnc1Sc1ccc(C)cc1 | i | i | i | 43 | i
SMILES | ARFGAP1 inhibitor | ASAP1 inh | Rtt109 Vps75 | FGF22 binding | Efflux pump mplx
O=C(Oc1cccc(-n2cnnn2)c1)c1ccco1 | i | i | i | nt | i
CCCC1=Nc2cc(C(=O)NCCN3CCOCC3)ccc2Sc2ccccc21 | i | i | i | i | i
CCC(CC)C(=O)c1c[nH]c(C(=O)NC2CCCCCC2)c1 | i | i | i | i | i
CS(=O)(=O)c1ccc(Cl)c(NC(=O)CCc2ccccc2)c1 | i | i | i | 43 | i
CC(C)NC(=O)C12CC3CC(C1)CC(C(=O)NC(C)C)(C3)C2 | i | i | i | 44 | i
Cc1ccc2nc(SCC(=O)Nc3ccc(C(N)=O)cc3)[nH]c2c1 | i | i | i | 43 | i
O=C(Nc1ccc2c(c1)OCCO2)c1cc(-c2ccccn2)nc2ccc(Br)cc12 | i | i | i | 43.6 | i
CS(=O)(=O)N(CC(=O)NCC1CCCO1)c1cccc(Cl)c1 (configuration not stated) | i | i | i | 43.8 | i
O=C(c1ccc(-c2ccccc2)cc1)C1CCCN(C(=O)Cn2cncn2)C1 (configuration not stated) | i | i | i | 42.9 | i
C[C@H]1CCCCO[C@@H](CN(C)C(=O)c2ccncc2)[C@@H](C)CN([C@@H](C)CO)C(=O)c2cc(NC(=O)C3CCCCC3)ccc2O1 | nt | nt | nt | i | nt
CCCOc1ccc(-c2cn3ccccc3n2)cc1 | i | i | i | 43 | i
CC(C)NC(=O)N[C@H]1C=C[C@@H](CC(=O)N2CCCCC2)O[C@@H]1CO | nt | nt | nt | i | nt
CC(C)(CNC(=O)c1ccc([N+](=O)[O-])c(Cl)c1)CNC(=O)c1ccc([N+](=O)[O-])c(Cl)c1 | i | i | i | nt | i
CC12CCCC(CC(=O)O)(C1)NC(=O)C2 (configuration not stated) | i | i | i | i | nt
O=C(CSc1nc2[nH]ncc2c(=O)n1-c1ccccc1Cl)N1CCCC1 | i | i | i | i | i
Cc1cccc(-n2c(Cc3cc(=O)[nH]c(=O)[nH]3)nnc2SCC(=O)N2CCCCC2)c1 | i | i | i | i | i
O=C(Cc1ccc(Cl)cc1)NCC(=O)N1CCC2(CC1)NCCc1[nH]cnc12 | i | i | nt | 43.3 | nt
COc1cccc(NC(=O)CCNS(=O)(=O)c2cccc3nsnc23)c1 | i | i | i | 43.8 | i
S=c1[nH]c(-c2ccccc2)cs1 | i | i | i | i | i
CCN(c1ccccc1)S(=O)(=O)c1ccc(Cl)c(C(=O)OCC(=O)NC(=O)C(C)C)c1 | i | i | i | 43 | i
COc1ccc(C(NC(C)=O)c2cc(Cl)c3cccnc3c2O)cc1 (configuration not stated) | i | i | i | i | i
CC(=O)c1cccc(NC(=O)CSc2n[nH]c(-c3ccncc3)n2)c1 | i | i | i | 1.7 | i
CC1CN(C)C(C)C/C1=N/Oc1ccccc1[N+](=O)[O-] (configuration not stated) | i | i | i | 44 | i
O=C(O)c1cccc([N+](=O)[O-])c1C(=O)Nc1nc2ccccc2s1 | i | i | i | 43.4 | i
Cc1ccc(NC(=S)NC2CCCCC2)cc1S(=O)(=O)N(C)C | i | i | i | 2.7 | i
SMILES | ARFGAP1 inhibitor | ASAP1 inh | Rtt109 Vps75 | FGF22 binding | Efflux pump mplx
COc1ccc(C(=O)NCc2ccc3c(c2)OCO3)cc1S(=O)(=O)NCc1ccc(Cl)cc1 | i | i | i | nt | i
C[C@H](CO)N1C[C@H](C)[C@@H](CN(C)C(=O)Nc2cccc3ccccc23)Oc2ccc(NS(=O)(=O)c3ccc(Cl)cc3)cc2C1=O | nt | nt | nt | i | nt
Cc1ccc(NS(=O)(=O)c2cc(NC(=O)c3ccc4c(c3)NC(=O)CS4)ccc2Cl)c(C)c1 | i | i | i | 43 | i
c1ccc2c(c1)CCN(C1=Nc3cccc4cccc1c34)C2 | i | i | i | 43 | nt
Cc1cc(CSc2ccccc2)ccc1NC(=O)c1ccc(C)c([N+](=O)[O-])c1 | i | i | i | 43.4 | i
Cc1noc(C)c1CSCC(=O)N(C)CC(=O)Nc1ccc(Cl)c(C(F)(F)F)c1 | i | i | i | 1.9 | i

Source: PubChem
